Converted amounts (≈) assume the structure as drawn.
Legend:
[1] = Cytotoxicity against human HepG2(2.2.15) cells; type: cell-based; conditions: read-out: TC50 (the source's name)
[2] = Selectivity index, ratio of TC50 for human HepG2(2.2.15) cells to IC50 for Hepatitis B virus; type: toxicity; conditions: read-out: Selectivity Index
Hepatitis B virus = test: Antiviral activity against Hepatitis B virus infected in human HepG2.2.15 cells assessed as inhibition of viral DNA replication by semi-quantitative EIA; type: functional, organism-based; conditions: HepG2 2.2.15
Summary of the method: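 HepG2 2.2.15 cells, derived from hepatoblastoma HepG2 and stably transfected with HBV, were seeded in flat-bottomed tissue culture wells. They received eight consecutive daily doses of compound in RPMI1640 with 2% fetal bovine serum, with lamivudine as the positive control. HBV nucleic acids and proteins were analysed at the end of treatment (day 8).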

| IC50 (Hepatitis B virus) [µg/mL] | SMILES | CC50 [1] [µg/mL] | selectivity ratio [2] |
| --- | --- | --- | --- |
| – | Cc1cn([C@@H]2[C@@H](O)[C@H](O)[C@@H](O)CN2C(=O)OC(C)(C)C)c(=O)[nH]c1=O | 1000 (≈ 2800 µM) | – |
| – | Cc1cn([C@H]2[C@@H](O)[C@H](O)[C@@H](O)CN2C(=O)OC(C)(C)C)c(=O)[nH]c1=O | 1000 (≈ 2800 µM) | – |
| – | CC(C)(C)OC(=O)N1C[C@H](O)[C@@H](O)[C@@H](O)[C@@H]1n1cc(F)c(=O)[nH]c1=O | 29 (≈ 80.3 µM) | – |
| 247 (≈ 675 µM) | CC(C)(C)OC(=O)N1C[C@@H](O)[C@@H](O)[C@H](O)[C@H]1n1cnc2c(N)ncnc21 | 1000 (≈ 2730 µM) | 4 |
| – | CC(C)(C)OC(=O)N1C[C@@H](O)[C@@H](O)[C@H](O)[C@@H]1n1cnc2c(N)ncnc21 | 1000 (≈ 2730 µM) | – |
| 2.74 (≈ 7.58 µM) | CC(C)(C)OC(=O)N1C[C@@H](O)[C@@H](O)[C@H](O)[C@H]1n1cc(F)c(=O)[nH]c1=O | 37 (≈ 103 µM) | 13.5 |
| – | CC(C)(C)OC(=O)N1CC(O)[C@@H](O)[C@H](O)[C@H]1n1cnc2c(N)ncnc21 (single isomer, unassigned) | > 1000 | – |
| – | CC(C)(C)OC(=O)N1CC(O)[C@@H](O)[C@H](O)[C@H]1n1ccc(=O)[nH]c1=O (single isomer, unassigned) | > 1000 | – |
| – | CC(C)(C)OC(=O)N1CC(O)[C@@H](O)[C@H](O)[C@H]1n1cc(F)c(=O)[nH]c1=O (single isomer, unassigned) | 192 (≈ 533 µM) | – |
| – | CC(C)(C)OC(=O)N1CC(O)[C@@H](O)[C@H](O)[C@H]1n1ccc(N)nc1=O (single isomer, unassigned) | > 1000 | – |
| 93 (≈ 260 µM) | Cc1cn([C@@H]2[C@H](O)[C@H](O)C(O)CN2C(=O)OC(C)(C)C)c(=O)[nH]c1=O (single isomer, unassigned) | 430 (≈ 1200 µM) | 4.6 |
| 33 (≈ 92.4 µM) | Cc1cn([C@H]2[C@H](O)[C@H](O)C(O)CN2C(=O)OC(C)(C)C)c(=O)[nH]c1=O (single isomer, unassigned) | 577 (≈ 1620 µM) | 17.5 |
| 281 (≈ 767 µM) | CC(C)(C)OC(=O)N1CC(O)[C@@H](O)[C@@H](O)[C@@H]1n1cnc2c(N)ncnc21 (single isomer, unassigned) | 693 (≈ 1890 µM) | 3.6 |
| 316 (≈ 862 µM) | CC(C)(C)OC(=O)N1C[C@@H](O)C(O)C(O)C1n1cnc2c(N)ncnc21 (single isomer, unassigned) | 1000 (≈ 2730 µM) | 3.2 |
| – | Cc1cn([C@@H]2[C@@H](O)[C@H](O)C(O)CN2C(=O)OC(C)(C)C)c(=O)[nH]c1=O (single isomer, unassigned) | > 1000 | – |
| 4.51 (≈ 19.7 µM) | Nc1ccn([C@@H]2CS[C@H](CO)O2)c(=O)n1 [LAMIVUDINE] | 1000 (≈ 4360 µM) | 222 |

Reference: ChEMBL document CHEMBL1641452, “Synthesis and in vitro anti-hepatitis B virus activity of six-membered azanucleoside analogues” (Bioorg Med Chem, 2011)
